What is called apparent Kd is the concentration giving half-maximal binding under the conditions of the assay.

The test system of this series is MS2 coat protein. The experiment in a line: apparent Kd, MS2 coat protein; higher = weaker binding; RNA-MaP array; FMN 200 µM where present. The gist of the method:
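SNAP-549-labelled MS2 coat protein, doubled from 0.7 or 1.5 nM to 3 µM, was titrated over designs transcribed by stalled E. coli RNA polymerase on Illumina sequencing-chip clusters. Titrations were run without and then with constant ligand in 100 mM Tris-HCl pH 7.5, 80 mM KCl, 4 mM MgCl2, BSA, DTT, yeast tRNA and Tween-20. The apparent Kd is the median of filtered per-cluster fits to green signal normalised to red-channel RNA signal and control-cluster median Fmax.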

Setting [1] is: designed as: OFF switch for flavin mononucleotide, no ligand.
Where [2] appears, read: ligand present: flavin mononucleotide, designed as: OFF switch for flavin mononucleotide.
[3] abbreviates: designed as: ON switch for flavin mononucleotide, no ligand.
Setting [4] is: ligand present: flavin mononucleotide, designed as: ON switch for flavin mononucleotide.

“UGUCGGAGCAGAGGAUAUUACAUGAGGAUCACCCAUGUAAAUGGAAUAAGCUGGAAACAGCAAUGUAAGAAGGCUGCUCCGACA”: the “apparent Kd” value runs as follows: under setting [1], 70.2 nM; under setting [2], 619 nM.
“UGACGGAGCUGAGGAUAUAACAUGAGGAUCACCCAUGUAAGUCUCCAGGAAACUGGAGACAAUAGUUAGAAGGCAGCUCCGUCA”: the “apparent Kd” value is, setting by setting: under setting [1], 14.6 nM; under setting [2], 19.4 nM.
Consider “GUGGUACAUGAGGAUCACCCAUGUCAGGAUAUCGUGUGUUUUUUUUCGGCCGCGCGCGCGAGAAGGGACGUCUU”, for which the “apparent Kd” value runs as follows: under setting [1], 21.6 nM; under setting [2], 21.6 nM.
For “GGACCGAGUGUGAGGAUAUGCUGGUCCUUGGAUCAGCAGAAGGCACAUGAGGAUCACCCAUGUGGUGUCGGUCC”, the “apparent Kd” value is 573 nM under setting [1] and 203 nM under setting [2].
Take “AUGCUAGUGUGAGGAUAUCAACAUGAGGAUCACCCAUGUUGGAAGUACACGACAUGCGGUACAGGUGAGAAGGUACAUUAGCAU”: the “apparent Kd” value is, setting by setting: under setting [1], 27.4 nM; under setting [2], 53.2 nM.
As for “GGGUACAUCGGAGGAUAUCAUGUAAAUACAUGAGGAUCACCCAUGUCGAUGGAGACAUCGGAGAUUAAGAAGGCCGAUGUACCG”, the “apparent Kd” value turned out to be 801 nM under setting [3] and 842 nM under setting [4].
For “GGACGUCGCAUUAACAUGAGGAUCACCCAUGUCAAAGGACAUGAGGAUAUGGAUCCUAAUUGGAUCCAGAAGGCAUGGACGUCC”, in that order: 485 nM and 35.8 nM.
On to “UCGAACUUUCAUGUAAUUCGCACAUGAGGAUCACCCAUGUACGAGGAUAUGUACCUGAACGGCUAACAGAAGGCGUACUGGGCA”, for which the “apparent Kd” value by setting is: under setting [1], 242 nM; under setting [2], 83.3 nM.
The corresponding values for “GAUGAGAGAGGAUAUACAUGAGGAUCACCCAUGUAAUUUUCGGACAUGGAAGCCUGAUGUAGAAGGCUCGCAUG” are 78.5 nM and 38.6 nM.
For “CUACUGUGAGGAUAUGGUGAGUAGUGCCUGAGCGCUGCUCACCAGAAGGCACAUGAGGAUCACCCAUGUAUGAC”, in that order: 53.9 nM and 220 nM.
For “GUUUUUUUUAGUUCAUACUAUAUGAUAGAAGGUGAAAUAUAGACAUGAGGAUCACCCAUGUAAUUCAAGGAUAUGUAGUUACUC”, the “apparent Kd” value is 35.1 nM under setting [3] and 24.3 nM under setting [4].
“UUGGGUUUGCGAGGAUAUCGUAUGUGAUUUGAACGAGAAGGCGCUAUUUAAAUUAUUUUAACAUAACAUGAGGAUCACCCAUGU”: the “apparent Kd” value runs as follows: under setting [3], 17.4 nM; under setting [4], 16 nM.
Regarding “CUGGUGUCAGGAUAUGCAUAGCAGUGACCGGAACCCGGUCAGCAGAAGGGACAUGAGGAUCACCCAUGUUAAUA”, the “apparent Kd” value came out at 24.2 nM under setting [1] and 57.7 nM under setting [2].
As to “CUGUAGAGUUAGGAUAUCGGCGCGUGAGAAGUUUGAGAAGGGACCACAUGAGGAUCACCCAUGUGUCUUCACCU”, the “apparent Kd” value reads like this: under setting [1], 14.7 nM; under setting [2], 15.7 nM.
With “CAUGUCCUCACAGGAUAUGCACCACUUUGUGGUGCAGAAGGGUGGAUACAUGAGGAUCACCCAUGUGGACAUGAUAUAUUUAAU”, the “apparent Kd” value reads like this: under setting [3], 608 nM; under setting [4], 57.2 nM.
With “AGCAUGCUAGGAUAUACGGGACAUUAGGGUUUGUCGUGUGGACAUGAGGAUCACCCAUGUAGAAGGAGCGUGCA”, the “apparent Kd” value stood at 54.4 nM under setting [1] and 228 nM under setting [2].
Turning to “UGAAUGUGAGGAUAUGGUGAGUAGUGCCAGAGCGCUGCUCACCAGAAGGCACAUGAGGAUCACCCAUGUACUUG”, the “apparent Kd” value under setting [1] came to 64.3 nM and the “apparent Kd” value under setting [2] stood at 179 nM.
For “AGCUGUGGCCGAGGAUAUCUAAAUUCUUAAAACGAAAUAUAAUCGAACAUGAGGAUCACCCAUGUAGAGAAGGCGGUCUCAGCA”, the “apparent Kd” value came to 19.8 nM under setting [1] and 20.7 nM under setting [2].
On to “GCAGGUUAAGUCAGGAUAUACCUAUGGAUACAUAGGUAGAAGGGACAUGAGGAUCACCCAUGUGCCUCGCCUGC”, for which the “apparent Kd” value was found to be 17.7 nM under setting [1] and 69.3 nM under setting [2].
Turning to “GUUAAGGUAGGAUAUACGAUAAUAUAGGGUAGAAUUAUAACACAUGAGGAUCACCCAUGUAGAAGGACCAAUUG”, the “apparent Kd” value runs as follows: under setting [1], 31.2 nM; under setting [2], 39.5 nM.
Take “AAUAACAGAGGAUAUACUAUUUUAUGUGUUUAUUGUUUUAAACAUGAGGAUCACCCAUGUAGAAGGCUGAUUGA”: the “apparent Kd” value amounted to 77.3 nM under setting [1] and 114 nM under setting [2].
For “UGUGUGUGGCAGGAUAUGCCGGUCGUUGGACGGGUAGAAGGGUCUACAUGAGGAUCACCCAUGUGGCCGGUUGG”, in that order: 18.4 nM and 20.2 nM.
“GCCAUCGCAUGAGGAUAUGCUCCCGUUUCGGGAGCAGAAGGCAUGUCAUAUGACAUGAGGAUCACCCAUGUAGCUAAGAUGGCA”: the “apparent Kd” value by setting is: under setting [3], 576 nM; under setting [4], 17.5 nM.
Take “AAUAAGCUAGGAUAUACAUGAGGAUCACCCAUGUGAGGGCACGGCCGGCGCGGGCCCGGUAGAAGGAGUCAUAA”: the “apparent Kd” value runs as follows: under setting [1], 28.6 nM; under setting [2], 23.6 nM.
For “CGGUGACGUGUAGGAUAUGGAGGUGGGUUUUGGCCAGAAGGACAUGAGGAUCACCCAUGUGGUAGAGGGUUGGCGGCUGCCCGU”, the “apparent Kd” value by setting is: under setting [1], 19.7 nM; under setting [2], 18.9 nM.
With “GAGUGGCGAUUAGGAUAUACAGUGAUAAUGAUAGUAGAAGGAAUUGACAUGAGGAUCACCCAUGUAGGACUAAUCCAGAGAGAG”, the “apparent Kd” value is, setting by setting: under setting [3], 96.1 nM; under setting [4], 84.9 nM.
Consider “GUAAAGUGAGGAUAUGGUAAAUUAAUUAUUUAGUAAUUAAUCCAGAAGGCACAUGAGGAUCACCCAUGUAAAUG”, for which the “apparent Kd” value is, setting by setting: under setting [1], 30.7 nM; under setting [2], 51.4 nM.
On to “UGUCAUAUAUAGAAGGGUAGUAGGGUUUUACAUGAGGAUCACCCAUGUAUUAUAGGAUAUGUGUAAAGUUAUUAUUAAAGUAAA”, for which the “apparent Kd” value under setting [1] is 29.1 nM and the “apparent Kd” value under setting [2] stood at 21.5 nM.
As to “AAAAAUCGAGGAUAUACAUGAGGAUCACCCAUGUGGGACCAAGAAAACACAAAAGAAAGUAGAAGGCGAUAAAA”, the “apparent Kd” value is, setting by setting: under setting [1], 29.2 nM; under setting [2], 113 nM.
In the case of “AAAACACAUGAGGAUCACCCAUGUAUCUGGACCAUAGGAUAUCCGCGCCCACUAGGGUAUGGAGAAGGGUGAGCCC”, the “apparent Kd” value came out at 161 nM under setting [3] and 122 nM under setting [4].
On to “AUCAGCUAGUCAGGAUAUACGUCACUGCGUCAGCAGUGUGGUAAGAUCACAUGAGGAUCACCCAUGUAGAAGGGACGAGCUGAU”, for which the “apparent Kd” value was 14.2 nM under setting [1] and 295 nM under setting [2].
For the sequence “GACAGCUCGUGAGGAUAUACAACACUGCUUCGGCAGUGUAUUAAGAUCACAUGAGGAUCACCCAUGUAGAAGGCACGAGCUGAU”, the “apparent Kd” value came out at 13.5 nM under setting [1] and 319 nM under setting [2].
Consider “GGACCGUGAAGAGUUGGCGGUCGGCAGGAUAUGACAUGAGGAUCACCCAUGUGAACUCCAUUGGGUCAGAAGGGCCACGACACA”, for which the “apparent Kd” value reads like this: under setting [1], 37.5 nM; under setting [2], 108 nM.
On to “UGUAUUAACGGAGGAUAUCGAUAUCAAACAUGAGGAUCACCCAUGUUGAGGAUCACCCAUGUCCAUGAGAAGGCUGGCGUACUU”, for which the “apparent Kd” value under setting [3] was 20.8 nM and the “apparent Kd” value under setting [4] worked out at 20.6 nM.
Turning to “GGUCCUUCUGUUAGGAUAUGCUUUGGGCUUCCGCAGUAGAAGGAACAUGAGGAUCACCCAUGUCCGAUGCCGUC”, the “apparent Kd” value is, setting by setting: under setting [1], 86 nM; under setting [2], 88.1 nM.
“GUAGCAUAAUCAGGAUAUUCAGCGAAUAGAUUGACAUGAGGAUCACCCAUGUGGCGAAAGCCUAGGGAGAAGGGAUAAUGCUAC”: the “apparent Kd” value is, setting by setting: under setting [3], 405 nM; under setting [4], 42.1 nM.
For “UUAUAACAGUCAGGAUAUGUAACGUACAACGGCGCAGAAGGGACAUGAGGAUCACCCAUGUUAUGGUUCUGGUACUAUGACGUU”, the “apparent Kd” value was 13.2 nM under setting [1] and 14.9 nM under setting [2].
“GUAGUGUAUGUAGGAUAUGUGAAGGAAACAUUUACAGAAGGACAUGAGGAUCACCCAUGUAUUUCAGUCACCAAUGUGACUGAU”: the “apparent Kd” value runs as follows: under setting [1], 24.7 nM; under setting [2], 43.4 nM.
As for “GAGUGACAUGAGGAUCACCCAUGUGAGGAUAUCGGACGGACCAAAUUAACAAUAAAUGCGAGAAGGCACAUCGG”, the “apparent Kd” value is, setting by setting: under setting [1], 58.5 nM; under setting [2], 81.6 nM.
Consider “UGUUUUCGAGGAUAUACAUGAGGAUCACCCAUGUGGAUUCACACUGACAGUUCCUUUUGUAGAAGGUGAUAGGC”, for which the “apparent Kd” value by setting is: under setting [1], 124 nM; under setting [2], 170 nM.
Consider “CAAUUCGCACAGAAGGGUGACAUGAGGAUCACCCAUGUAGCGUGGCACUCAGGAGGAGCCACGCCACAGGAUAUGUGCGGGCAC”, for which the “apparent Kd” value by setting is: under setting [3], 33.4 nM; under setting [4], 33.8 nM.
Regarding “UAAUAGUGUGUUAGGAUAUGCUGGUCGAAAGAUCAGCAGAAGGAACAUGAGGAUCACCCAUGUAGAGUAUUUUA”, the “apparent Kd” value under setting [1] was 21.3 nM and the “apparent Kd” value under setting [2] was determined as 62.4 nM.
“UGAGCAAGAGGAUAUACAAGGCGUGCGUGAGCACGAGGUUUACAUGAGGAUCACCCAUGUAGAAGGCUUGUUCU”: the “apparent Kd” value under setting [1] turned out to be 16.3 nM and the “apparent Kd” value under setting [2] worked out at 34.4 nM.
“CGGGCGCGAGGAUAUACAUGAGGAUCACCCAUGUAGUGGGUUUGUUUCGGGCUUGCGUGUAGAAGGUGUGUUUG”: the “apparent Kd” value amounted to 217 nM under setting [1] and 172 nM under setting [2].
As for “GCCUUAUCUGUCAGGAUAUACAAUAAAAUAAUUUUGUAGAAGGGACAUGAGGAUCACCCAUGUACAUUACAUUG”, the “apparent Kd” value stood at 58.3 nM under setting [1] and 257 nM under setting [2].
On to “GUCAGCUCGUGAGGAUAUACAACACUGCUUCCGCAGUGUAUUAAGAUCACAUGAGGAUCACCCAUGUAGAAGGCACGAGCUGAU”, for which the “apparent Kd” value is, setting by setting: under setting [1], 13.7 nM; under setting [2], 222 nM.
On to “UUAGUAUUGCAAGGAUAUGUUUAUGAUAUUUUUCCUCUUACAUGAGGAUCACCCAUGUUUAACUUACAGAAGGUGCUAUGAUUU”, for which the “apparent Kd” value under setting [1] stood at 575 nM and the “apparent Kd” value under setting [2] was determined as 1030 nM.
Turning to “CUGAGGUCAGGAUAUGCAUGGCGGGACUUGCGUCGUGGCGUGCAGAAGGGACAUGAGGAUCACCCAUGUGGAGU”, the “apparent Kd” value is 165 nM under setting [1] and 287 nM under setting [2].
